Bioassay records as filed in PubChem BioAssay.
An excerpt weighted towards active compounds, which were near 3% of everything screened.
UBC13 inh: UBC13 polyubiquitin chain formation inhibitors, primary screen, biochemical, TR-FRET, uHTS; Ubiquitin-conjugating enzyme E2 N (Homo sapiens), P61088; inhibition, % at 20 µM; 0.47% of 330,000 active; AID 485273, 2010; in the data active = inhibition above about 45%, passing the limit was not always enough; inconclusive = no clear call, values can overlap the other calls
Apaf1 inhib: inhibitors of human Apaf-1 apoptosome, primary screen, biochemical, DEVD-Rh110 fluorescence, uHTS; reconstituted apoptosome caspase-3 activity; 0.71% of 330,000 active; AID 489030, 2010; Apoptotic protease-activating factor 1 (Homo sapiens), O14727; inhibition, % at 20 µM; active = inhibition of at least 40% at 20 µM;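 also: plate controls were DMSO wells for no effect and DEVD-CHO caspase inhibitor wells for full effect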
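System: reconstituted apoptosome with Apaf-1, cytochrome c, caspase-9, procaspase-3, dATP; Signal: Rh110 fluorescence intensity; Schedule: 30 min compound preincubation, 50 min activation, room temperature; Reagent: cytochrome c trigger plus (Z-DEVD)2-Rh110 caspase-3 substrate.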
SENP7 block: SENP7 protease inhibitors, primary screen, biochemical, luminescence, uHTS; recombinant SENP7, Z-RLRGG-aminoluciferin luminescence, 40 min; inhibition, % at 5 µM; 1.5% of 330,000 active; AID 434973, 2010;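 active = inhibition above about 50% at the single test dose, limit read from the data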;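 also: plate controls were DMSO with enzyme for no effect and no enzyme buffer wells for full effect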
SENP6 inh: SENP6 protease inhibitors, primary screen, biochemical, luminescence, uHTS; Recombinant SENP6 catalytic domain, aminoluciferin luminescence; Sentrin-specific protease 6 (Homo sapiens), Q9GZR1; inhibition, % at 10 µM; 1.8% of 330,000 active; AID 2599, 2010;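 active = inhibition above about 50% at the single tested dose, limit read from the data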;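 also: plate controls were DMSO wells with enzyme for no effect and DMSO wells lacking enzyme for full effect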
SENP8 block-1: SENP8 protease inhibitors, primary screen, biochemical, luminescence | Sentrin-specific protease 8 (Homo sapiens), Q96LD8 | purified SENP8, Z-RLRGG-aminoluciferin cleavage | inhibition, % at 10 µM | 1.2% of 330,000 active | AID 2540, 2010; in the data active = inhibition above about 50%
Target sequence (Q96LD8 whole entry, looked up): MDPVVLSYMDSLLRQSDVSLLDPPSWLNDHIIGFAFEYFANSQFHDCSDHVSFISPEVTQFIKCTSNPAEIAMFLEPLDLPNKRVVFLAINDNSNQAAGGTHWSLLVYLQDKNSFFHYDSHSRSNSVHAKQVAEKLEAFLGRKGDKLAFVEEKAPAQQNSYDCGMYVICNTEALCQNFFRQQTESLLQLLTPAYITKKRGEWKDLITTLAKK
SENP8 block-2: human SENP8 protease inhibitors, primary screen, biochemical, fluorescence, Nedd8 protein substrate, uHTS. recombinant SENP8. inhibition, % at 20 µM. 0.64% of 360,000 active; in the data active = inhibition mostly above about 40%, no sharp cut-off; inactive = mostly below about 27%
Casp3 counter: CASP3 inhibitor validation, counterassay for project on UBE2N polyubiquitination blockers, biochemical, one dose; shares compounds with UBC13 inh; Recombinant caspase-3, Caspase-Glo 3/7 luminescence, 60 min; inhibition, % at 20 µM; 4% of 1,400 active; AID 488856, 2010;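 active = mean inhibition across replicates above about 26%, limit read from the data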;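 also: plate controls were DMSO with caspase-3 for no effect and DMSO wells lacking enzyme for full effect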
Target sequence (P42574 whole entry, looked up): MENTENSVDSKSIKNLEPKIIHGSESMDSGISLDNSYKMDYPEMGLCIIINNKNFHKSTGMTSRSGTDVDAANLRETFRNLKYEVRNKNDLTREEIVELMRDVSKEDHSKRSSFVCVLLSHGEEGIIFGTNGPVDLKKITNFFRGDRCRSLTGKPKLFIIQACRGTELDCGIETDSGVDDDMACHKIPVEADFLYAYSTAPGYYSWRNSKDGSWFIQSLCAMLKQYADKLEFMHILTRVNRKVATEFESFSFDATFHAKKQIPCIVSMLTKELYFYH
UBC13 confirm: UBC13 polyubiquitination inhibitors, single-point retest, confirmation, biochemical, TR-FRET, single concentration. AID 488859, 2010. inhibition, % at 10 µM. shares compounds with UBC13 inh. 68% of 1,400 active; in the data active = inhibition above about 45%; inconclusive = no clear call, values can overlap the other calls
Starred values were filed as active, the others as inactive; ? = inconclusive; · = no result given.

SMILES | UBC13 inh | Apaf1 inhib | SENP7 block | SENP6 inh | SENP8 block-1 | SENP8 block-2 | Casp3 counter | UBC13 confirm
CCN(CC)CCNC(=O)c1c(C)n(-c2ccccc2)c2cc(Br)c(OC)cc12 | 52* | 32 | -4 | -4 | -14 | 6 | -5 | 79*
COc1ccccc1NC(=O)c1c(N=Cc2ccccc2O)cnn1C | 87* | 11 | 3 | 15 | 2 | · | -1 | 96*
CCCCN1C(=O)C(CC(=O)NCCCN(C)C)CC(C(=O)N(C)C)=C1C (centres undefined) | · | · | · | · | · | -5 | · | ·
COc1ccc(Nc2cc(Nc3cc(OC)c(OC)c(OC)c3)ncn2)cc1 | 55* | 0 | 2 | -10 | 6 | -2 | -1 | 58*
COc1ccc(C2=Nc3ccccc3N(C(=O)c3ccc(C(F)(F)F)cc3)C2C(=O)Nc2ccc3c(c2)OCCO3)cc1 (centres undefined) | · | · | · | · | · | -12 | · | ·
Cc1ccc(S(=O)(=O)n2cc(C=O)c3ccccc32)cc1 | 83* | 4 | 8 | 18 | 4 | 16 | 5 | 85*
CC(=O)Nc1ccc(S(=O)(=O)Nc2nccc(C)n2)cc1 | 2 | 1 | -10 | -1 | -1 | 5 | · | ·
CCCCN(CC)CCNC(=O)c1cc2c(=O)n(C)c3ccccc3c2s1 | 70* | 5 | -6 | 1 | -11 | -310 | -4 | 80*
CCCCCCCCN1C(=O)[C@H](CC(=O)NCCCN2CCCC2=O)C[C@@]2(C(=O)OC)CC(C)(C)CC=C12 | · | · | · | · | · | 22 | · | ·
O=C(C[n+]1cccc(CNC(=O)c2ccc(OC(F)F)cc2)c1)Nc1ccc(SC(F)F)cc1 | 55* | 7 | -10 | -31 | -21 | 9 | 1 | 102*
COC(=O)[C@H](NC(=O)c1cc(-c2ccccc2)sc1N)C(C)C | · | · | · | · | · | -124 | · | ·
COc1ccc(/C(C)=N/Nc2nc3ccccc3nc2C)cc1 | -41 | 0 | 0 | -3 | 0 | 23 | · | ·
C(=C\c1ccccc1)/CN1CCN(C(CCc2ccccc2)c2nnnn2C2CCCC2)CC1 (centres undefined) | · | · | · | · | · | 26 | · | ·
O=S1(=O)N[C@@H](Cc2ccccc2)COc2cccc(N3CCN(Cc4ccccc4F)CC3)c21 | · | · | · | · | · | 8 | · | ·
CCOc1ccc(Cl)cc1/C=N/O | 12 | -11 | 5 | -12 | -4 | 1 | · | ·
CCCOc1ccc(C(=O)NNC(=S)NC(C)=O)cc1 | 75* | 13 | -13 | -1 | -6 | 0 | 2 | 95*
N#Cc1cccnc1N1CCN(C(C(=O)NC2CCCC2)c2ccc(F)cc2)CC1 (centres undefined) | · | · | · | · | · | -4 | · | ·
O=C(O)c1ccccc1C(=O)OCC1CCC(=NO)CC1 (centres undefined) | · | · | · | · | · | 10 | · | ·
C[C@H](CO)N1C[C@H](C)[C@@H](CN(C)S(=O)(=O)c2ccccc2)Oc2c(NC(=O)Nc3ccc(C(F)(F)F)cc3)cccc2C1=O | 52* | 14 | -2 | 0 | 6 | 6 | -2 | 37
COc1ccc2nc(C)cc(N/N=C/c3cccc(OC)c3O)c2c1 | 58* | 33 | 13 | -15 | -10 | -106 | 2 | 111*
CCCCCOc1ccc(Br)cc1/C(C)=N/NC1=NCCN1 | 58* | 6 | -3 | -16 | -4 | 9 | -3 | 64*
O=C(NCc1cccnc1)c1[nH]c(C(F)(F)F)nc1-c1ccccc1 | · | · | · | · | · | 22 | · | ·
C#CCOCCOCCOCCNc1nc(N2CCN(C(=O)C([C@@H](C)O)n3cc([C@@H](N)CCCCN)nn3)CC2)nc(N2CCN(C(=O)C([C@@H](C)O)n3cc([C@@H](N)CCCCN)nn3)CC2)n1 (some centres undefined) | 80* | 29 | 5 | 8 | 4 | 24 | 0 | 61*
